The values that follow come from publication PMC10663723 (RSC Advances, 2023).

SMILES strings stand for the structures. Converted amounts (≈) assume the structure as drawn.

A word on the CC50: it is the concentration that lowers cell viability or growth by half. Higher therefore signals better tolerance by the cells. For orientation: EC50 means the concentration at which the effect is half-maximal.

Series [1] in a line: MTT cell viability assay, HFF cells. In kind it is cell-based. Particulars: human, HFF cells (non-cancer human foreskin fibroblasts). In short, it runs like this:
(§1)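 Cells plated at 10000/well in DMEM with 10% FBS and incubated 20 h at 37 °C, 5% CO2. Test compound (20 mg mL−1 DMSO stock, diluted in medium) was applied at 0.1–100 μg mL−1 for 48 h; 0.5% final DMSO served as vehicle control. MTT (0.5 mg mL−1) was added for 4 h at 37 °C in the dark, formazan was dissolved in DMSO, and absorbance was read at 570 nm.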
For orientation: Formazan colour is commonly taken as a measure of viable cells.

In series [2] the test system is triple-negative breast cancer cells (MDA-MB-231). The series can be described thus: MTT cell viability assay, MDA-MB-231 cells. The format is cell-based, human. Particulars: CC50 HFF / EC50 MDA-MB-231. In short, it runs like this:
as §1

The test system of series [3] is lung cancer cells (A549). The experiment in a line: MTT cell viability assay, A549 cells. In kind it is cell-based, human. The method, boiled down:
as §1

Series [4] deals with cervical cancer cells (HeLa). The experiment in a line: MTT cell viability assay, HeLa cells. The format is cell-based. The note with it: Homo sapiens, 48 h, read-out: EC50, HeLa. In short, it runs like this: as §1

The compound `COc1cccc2c1C(=O)c1c(O)c3c(c(O)c1C2=O)C[C@@](O)(C(=O)CO)C[C@@H]3O[C@H]1C[C@H](N)[C@H](O)[C@H](C)O1` [doxorubicin] had a CC50 at 48 h in series [1] of 8.96 µg/mL (≈ 16.5 µM). Moreover, in series [2], the “SI (selectivity index) MDA-MB-231 with respect to HFF cells” value was 2.73. For the same compound, the “SI (selectivity index) A549 with respect to HFF cells” value in series [3] (CC50 HFF / EC50 A549) came out at 2.83. Also, the EC50 worked out at 2.68 µg/mL (≈ 4.93 µM) in series [3] (Homo sapiens, A549, 48 h, read-out: EC50, A549) and 1.69 µg/mL (≈ 3.11 µM) in series [4].
